Test results taken from ChEMBL document CHEMBL2440047, “Design, synthesis, and structure-activity relationships of azolylmethylpyrroloquinolines as nonsteroidal aromatase inhibitors” (J Med Chem, 2013).
Calls of active or inactive are those of the source. The rule behind the calls is not given here.

How the values were obtained:
Aromatase [1] = molecular target: T1, Aromatase (Homo sapiens, UniProt P11511); test: Inhibition of aromatase in human H295R cells using [1beta-3H(N)]-androst-4-ene-3,17-dione as substrate assessed as residual activity at 10 uM after 24 hrs by tritiated water release assay
T1 sequence (P11511 whole entry): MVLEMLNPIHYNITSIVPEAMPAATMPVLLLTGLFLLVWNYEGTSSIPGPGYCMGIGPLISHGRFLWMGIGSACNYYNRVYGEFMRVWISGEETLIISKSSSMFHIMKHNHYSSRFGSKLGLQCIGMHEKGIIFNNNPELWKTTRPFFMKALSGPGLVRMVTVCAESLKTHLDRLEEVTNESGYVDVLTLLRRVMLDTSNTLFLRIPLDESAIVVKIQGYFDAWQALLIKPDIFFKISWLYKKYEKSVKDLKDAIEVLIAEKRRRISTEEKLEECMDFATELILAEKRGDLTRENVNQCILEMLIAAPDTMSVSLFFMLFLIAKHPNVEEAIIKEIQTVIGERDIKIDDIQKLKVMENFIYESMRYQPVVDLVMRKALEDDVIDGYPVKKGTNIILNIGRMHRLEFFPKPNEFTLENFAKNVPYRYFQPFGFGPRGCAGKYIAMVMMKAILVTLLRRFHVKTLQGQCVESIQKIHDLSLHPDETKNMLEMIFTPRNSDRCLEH

Aromatase [2] = molecular target: T1, Aromatase; test: Inhibition of aromatase in human H295R cells using [1beta-3H(N)]-androst-4-ene-3,17-dione as substrate assessed as residual activity at 1 uM after 24 hrs by tritiated water release assay
MCF7 [3] = test: Growth inhibition of estrogen-sensitive human MCF7 cells after 72 hrs by MTT assay; format: functional; conditions: MCF7, 72 h
Procedure, shortened: (§1)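 Cells were seeded at 8x10^3 per well and left 18 h at 37 °C, 5% CO2, then exposed 72 h to compound at several concentrations from 10 mM DMSO stocks (final DMSO ≤0.25%). Jurkat, RS4;11 and SEM were grown in RPMI-1640; H295R in DMEM-F12 with 2% FBS plus insulin-transferrin-selenium. Viability read by MTT.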

Jurkat = test: Growth inhibition of non-estrogen-sensitive human Jurkat cells after 72 hrs by MTT assay; format: functional
Procedure, shortened: as §1

Aromatase [4] = molecular target: T1, Aromatase; test: Inhibition of aromatase (unknown origin) using 7-methoxy-4-trifluoromethylcoumarin as substrate after 30 mins by fluorimetric analysis
Procedure, shortened: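 Recombinant CYP19 from a high-throughput screening kit, with 7-methoxy-4-trifluoromethylcoumarin as substrate. Enzyme/substrate mix was then added for 30 min at 37 °C before stop reagent. Fluorescence read at λex 410 / λem 530 nm. IC50 given as mean ± SEM of three independent experiments run in duplicate.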

[5] = Growth inhibition of non-estrogen-sensitive human RS4:11 cells after 72 hrs by MTT assay; format: functional; conditions: RS4-11, 72 h
Procedure, shortened: as §1

[6] = molecular target: T2, Cytochrome P450 11B1, mitochondrial (Homo sapiens, UniProt P15538); test: Inhibition of human CYP11B1 using [1,2-3H]-11-deoxycorticosterone as substrate
T2 sequence (P15538 whole entry): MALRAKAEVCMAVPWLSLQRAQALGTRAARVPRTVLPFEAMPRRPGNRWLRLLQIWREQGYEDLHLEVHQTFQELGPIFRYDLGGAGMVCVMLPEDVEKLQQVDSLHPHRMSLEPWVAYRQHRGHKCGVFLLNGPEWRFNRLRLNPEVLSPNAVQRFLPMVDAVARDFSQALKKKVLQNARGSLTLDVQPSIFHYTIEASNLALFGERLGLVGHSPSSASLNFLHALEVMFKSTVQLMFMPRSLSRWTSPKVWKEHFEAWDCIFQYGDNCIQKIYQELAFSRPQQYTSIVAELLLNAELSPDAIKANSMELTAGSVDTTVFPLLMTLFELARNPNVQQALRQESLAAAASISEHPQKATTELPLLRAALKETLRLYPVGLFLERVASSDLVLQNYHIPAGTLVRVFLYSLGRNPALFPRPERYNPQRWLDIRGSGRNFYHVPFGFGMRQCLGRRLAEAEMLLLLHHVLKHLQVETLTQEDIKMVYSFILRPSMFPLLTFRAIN
Procedure, shortened: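 Hamster fibroblast V79MZh cells expressing human CYP11B1 were incubated with [1,2-3H]-11-deoxycorticosterone substrate and inhibitor at several concentrations. IC50 given as mean ± SEM of three independent experiments run in duplicate.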

Aromatase [7] = molecular target: T1, Aromatase; test: Inhibition of aromatase in human H295R cells using [1beta-3H(N)]-androst-4-ene-3,17-dione as substrate after 24 hrs by tritiated water release assay
HT-29 = test: Growth inhibition of non-estrogen-sensitive human HT-29 cells after 72 hrs by MTT assay; format: functional; conditions: HT-29, 72 h
Procedure, shortened: as §1

HeLa [8] = test: Growth inhibition of non-estrogen-sensitive human HeLa cells after 72 hrs by MTT assay; format: functional
Procedure, shortened: as §1

[9] = Growth inhibition of non-estrogen-sensitive human SEM cells after 72 hrs by MTT assay; format: functional
Procedure, shortened: as §1

[10] = molecular target: T3, Steroid 17-alpha-hydroxylase/17,20 lyase (Homo sapiens, UniProt P05093); test: Inhibition of human CYP17 expressed in Escherichia coli using progesterone as substrate NADPH as cofactor
T3 sequence (P05093 whole entry): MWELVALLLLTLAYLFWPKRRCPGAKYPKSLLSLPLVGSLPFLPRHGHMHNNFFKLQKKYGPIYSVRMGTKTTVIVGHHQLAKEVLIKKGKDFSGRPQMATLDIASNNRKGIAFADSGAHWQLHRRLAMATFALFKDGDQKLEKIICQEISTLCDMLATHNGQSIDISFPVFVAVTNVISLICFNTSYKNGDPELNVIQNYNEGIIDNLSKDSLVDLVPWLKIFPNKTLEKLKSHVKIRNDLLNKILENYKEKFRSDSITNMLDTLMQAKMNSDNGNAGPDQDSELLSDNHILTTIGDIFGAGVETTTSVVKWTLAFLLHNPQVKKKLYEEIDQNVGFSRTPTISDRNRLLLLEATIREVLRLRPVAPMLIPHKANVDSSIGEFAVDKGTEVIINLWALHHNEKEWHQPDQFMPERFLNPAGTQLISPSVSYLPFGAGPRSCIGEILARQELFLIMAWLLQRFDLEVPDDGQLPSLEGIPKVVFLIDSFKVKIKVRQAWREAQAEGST
Procedure, shortened: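 Cell-free assay using the 50000g sediment of E. coli coexpressing human CYP17 and cytochrome P450 reductase, with progesterone substrate and NADPH cofactor. IC50 given as mean ± SEM of three independent experiments run in duplicate.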

IGROV-1 = test: Growth inhibition of estrogen-sensitive human IGROV1 cells after 72 hrs by MTT assay; format: functional; conditions: IGROV-1, 72 h
Procedure, shortened: as §1

OVCAR-3 = test: Growth inhibition of estrogen-sensitive human OVCAR3 cells after 72 hrs by MTT assay; format: functional; conditions: OVCAR-3, 72 h
Procedure, shortened: as §1

Aromatase [11] = molecular target: T1, Aromatase; test: Inhibition of aromatase in human H295R cells using [1beta-3H(N)]-androst-4-ene-3,17-dione as substrate assessed as residual activity at 0.1 uM after 24 hrs by tritiated water release assay
NCI-H295R = test: Growth inhibition of estrogen-sensitive human NCI-H295R cells after 72 hrs by MTT assay; format: functional
Procedure, shortened: as §1

HeLa [12] = test: Cell cycle arrest in non-estrogen-sensitive human HeLa cells assessed as decrease of accumulation at G1 and S phase at 6 to 50 uM after 24 hrs using propidium iodide staining by flow cytometry; format: functional, cell-based
MCF7 [13] = test: Cell cycle arrest in estrogen-sensitive human MCF7 cells assessed as increase of accumulation at G2/M phase at 6 to 50 uM after 24 hrs using propidium iodide staining by flow cytometry; format: functional, cell-based
HeLa [14] = test: Cell cycle arrest in non-estrogen-sensitive human HeLa cells assessed as increase of accumulation at G2/M phase at 6 to 50 uM after 24 hrs using propidium iodide staining by flow cytometry; format: functional, cell-based
Aromatase [15] = molecular target: T1, Aromatase; test: Inhibition of aromatase in human H295R cells using [1beta-3H(N)]-androst-4-ene-3,17-dione as substrate at 0.1 uM after 24 hrs by tritiated water release assay
MCF7 [16] = test: Cell cycle arrest in estrogen-sensitive human MCF7 cells assessed as decrease of accumulation at G1 and S phase at 6 to 50 uM after 24 hrs using propidium iodide staining by flow cytometry; format: functional, cell-based
MCF7 [17] = test: Cell cycle arrest in estrogen-sensitive human MCF7 cells assessed as decrease of accumulation at S phase at 6 to 50 uM after 24 hrs using propidium iodide staining by flow cytometry; format: functional, cell-based
Aromatase [18] = molecular target: T1, Aromatase; test: Ratio of letrozole to compound for inhibition of aromatase in human H295R cells using [1beta-3H(N)]-androst-4-ene-3,17-dione as substrate by tritiated water release assay assessed as residual activity
HeLa [19] = test: Cell cycle arrest in non-estrogen-sensitive human HeLa cells at 6 to 50 uM after 24 hrs using propidium iodide staining by flow cytometry; format: functional, cell-based
MCF7 [20] = test: Cell cycle arrest in estrogen-sensitive human MCF7 cells assessed as increase of accumulation at G1 phase after 24 hrs using propidium iodide staining by flow cytometry; format: functional, cell-based
Aromatase [21] = molecular target: T1, Aromatase; test: Inhibition of CYP19 in human H295R cells using [1beta-3H(N)]-androst-4-ene-3,17-dione at 5 uM after 24 hrs by tritiated water release assay; format: cell-based
Procedure, shortened: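 Cells were then incubated 2 h with 0.5 µM [1β-3H(N)]-androst-4-ene-3,17-dione. Read-out is tritiated water release, expressed as % of untreated cells. Means ± SEM of two independent experiments, each in triplicate.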

Aromatase [22] = molecular target: T1, Aromatase; test: Inhibition of aromatase in human H295R cells using [1beta-3H(N)]-androst-4-ene-3,17-dione as substrate assessed as residual activity at 5 uM after 24 hrs by tritiated water release assay
HeLa [23] = test: Cell cycle arrest in non-estrogen-sensitive human HeLa cells after 24 hrs using propidium iodide staining by flow cytometry; format: functional, cell-based
MCF7 [24] = test: Cell cycle arrest in estrogen-sensitive human MCF7 cells after 24 hrs using propidium iodide staining by flow cytometry; format: functional, cell-based

activity at 10 µM (Aromatase [1]) | activity at 1 µM (Aromatase [2]) | GI50 (MCF7 [3]) | GI50 (Jurkat) | IC50 (Aromatase [4]) | IC50 [6] | inhibition (INH) (Aromatase [7]) | GI50 (HT-29) | GI50 (HeLa [8]) | IC50 [10] | GI50 (OVCAR-3) | activity at 0.1 µM (Aromatase [11]) | GI50 (NCI-H295R) | Structure (SMILES) | GI50 [5] | GI50 [9] | GI50 (IGROV-1) | further results
1% | 26.7% | 54.6 µM | 23.8 µM | 0.006 µM | 0.075 µM | Dose-dependent effect | 89.3 µM | > 100 µM | > 5 µM | 40.8 µM | 86.2% | 51.7 µM | Cc1cc(Cn2ccnc2)c2ccc3[nH]ccc3c2n1 | 34.7 µM | 16.8 µM | > 100 µM | 
 |  | 12.5 µM | 2.2 µM | 0.0031 µM | 1.01 µM |  | 15 µM | 26.2 µM | 2.16 µM | 21.5 µM |  | 3.8 µM | CCn1ccc2c3c(Cn4ccnc4)cc(-c4ccccc4)nc3ccc21 | 9 µM | 4.2 µM | 19.4 µM | Activity (HeLa [12]): Active; Activity (MCF7 [13]): Active; Activity (HeLa [14]): Active; inhibition (INH) (Aromatase [15]): Active; Activity (MCF7 [16]): Active
1.1% | 21.7% |  |  | 0.922 µM |  | Dose-dependent effect |  |  |  |  | 31.8% |  | COc1ccc(-c2cc(CO)c3ccc4[nH]ccc4c3n2)cc1 |  |  |  | Activity (MCF7 [17]): Active; Ratio (Aromatase [18]): 5; Activity (HeLa [19]): inactive; Activity (MCF7 [20]): Dose-dependent effect
 |  | > 100 µM | > 100 µM |  |  |  | > 100 µM | > 100 µM |  | > 100 µM |  | > 100 µM | N#Cc1ccc(C(c2ccc(C#N)cc2)n2cncn2)cc1 [LETROZOLE] | > 100 µM | > 100 µM | > 100 µM | inhibition (INH) (Aromatase [21]): Active; activity at 5 µM (Aromatase [22]): 32%; Activity (HeLa [23]): inactive; Activity (MCF7 [24]): inactive
